Experiment [1] addresses Cathepsin B (Homo sapiens, UniProt P07858). As to the kind of experiment: Inhibition of human liver cathepsin B. A digest of the protocol: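 Human liver enzyme at 0.56 ng/mL final in sodium acetate pH 5.5 buffer with 4 mM DTT, 0.01% Triton X-100, 0.5 mM EDTA. 20 min room-temperature preincubation with inhibitor, then Z-Arg-Arg-AMC (10 µM final). Quadruplicate. Sigmoidal IC50 fit.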

Experiment [2] deals with Procathepsin L (Homo sapiens, UniProt P07711). As to the kind of experiment: Inhibition of human liver cathepsin L. A digest of the protocol: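 Inhibitor preincubated 20 min at room temperature before Z-Phe-Arg-AMC (10 µM final). Initial rate from fluorescence (ex 350/em 460 nm) over 10 min. Quadruplicate. Sigmoidal IC50 fit.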
In experiment [3] the test system is Trypanosoma brucei. In words: Antitrypanosomal activity against Trypanosoma brucei. The format is functional, organism-based. The gist of the method: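 Culture-adapted bloodstream T. brucei grown in HMI-9 with pen/strep, 10% heat-inactivated FBS and 10% Serum Plus at 37 °C, 5% CO2, diluted to 1 × 10^4 cells/mL. Inhibitor added from DMSO, 48 h at 37 °C, then 1 h room-temperature equilibration. Cell Titer Glo luminescence read after 8 min. Quadruplicate. IC50 by curve fitting. Values shift up to 10-fold with FBS lot.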

Experiment [4] has as its target T1, Cathepsin B-like cysteine protease (Trypanosoma brucei, UniProt Q6R7Z5).
T1 sequence (Q6R7Z5 whole entry): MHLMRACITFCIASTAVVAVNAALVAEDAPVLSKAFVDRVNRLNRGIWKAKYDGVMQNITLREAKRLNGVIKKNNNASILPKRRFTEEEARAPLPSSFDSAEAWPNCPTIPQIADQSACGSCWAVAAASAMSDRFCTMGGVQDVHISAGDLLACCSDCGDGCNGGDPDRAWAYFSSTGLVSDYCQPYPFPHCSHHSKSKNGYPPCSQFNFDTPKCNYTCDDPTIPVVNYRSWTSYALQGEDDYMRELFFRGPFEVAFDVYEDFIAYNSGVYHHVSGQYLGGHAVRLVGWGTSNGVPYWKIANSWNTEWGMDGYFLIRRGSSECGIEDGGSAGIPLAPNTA
In words: Inhibition of Trypanosoma brucei cathepsin B-like cysteine protease. A digest of the protocol: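 Recombinant TbcatB zymogen expressed in Pichia pastoris, purified by HIC and anion exchange, titrated with CA074; 35 nM final. Inhibitor preincubated 20 min at room temperature, then Z-Phe-Arg-AMC (10 µM final). Initial rate from fluorescence (ex 350/em 460 nm) over 10 min. Triplicate. Sigmoidal IC50 fit.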

For 41 molecules, IC50 and EC50 results are on record in ChEMBL document CHEMBL1140721, “Development of potent purine-derived nitrile inhibitors of the trypanosomal protease TbcatB” (J Med Chem, 2008).

Chain of Procathepsin L (P07711 whole entry): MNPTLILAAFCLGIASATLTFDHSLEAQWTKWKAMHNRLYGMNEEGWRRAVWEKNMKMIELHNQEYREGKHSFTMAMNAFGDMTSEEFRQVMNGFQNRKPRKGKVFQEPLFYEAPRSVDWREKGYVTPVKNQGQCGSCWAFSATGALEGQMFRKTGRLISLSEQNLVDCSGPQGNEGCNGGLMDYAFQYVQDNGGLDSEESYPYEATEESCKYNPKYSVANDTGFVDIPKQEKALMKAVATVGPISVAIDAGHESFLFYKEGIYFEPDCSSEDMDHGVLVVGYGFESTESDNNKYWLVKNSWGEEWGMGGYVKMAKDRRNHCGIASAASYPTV

For `N#Cc1nc(NCc2ccc(F)cc2)c2ncn(Cc3ccccc3)c2n1`, the IC50 (commonly the concentration at which inhibition is half-maximal) in experiment [1] is more than 30 µM; in experiment [2], 13.5 µM; in experiment [3], 0.9 µM; in experiment [4] it was 3.3 µM.

On to `Cc1ccc(CNc2nc(C#N)nc3c2ncn3Cc2ccccc2)cc1`, for which the IC50 in experiment [1] is more than 30 µM; in experiment [2], 12.9 µM; in experiment [4] it was more than 25 µM. The response in experiment [3] was half-maximal at 0.56 µM (EC50).

`COc1ccc(Cn2cnc3c(NCc4ccc(Cl)cc4)nc(C#N)nc32)cc1`: the IC50 in experiment [1] is more than 30 µM; in experiment [2] it was more than 30 µM; in experiment [3], 0.27 µM; in experiment [4], 23 µM.

In the case of `N#Cc1nc(NCc2ccc(F)cc2)c2ncn(CCCCO)c2n1`, the IC50 in experiment [1] is more than 30 µM; in experiment [2] it was 6.68 µM; in experiment [3], 0.8 µM; in experiment [4] it was 18 µM.

With `N#Cc1nc(NCc2ccccc2)c2ncn(Cc3cccc(C(F)(F)F)c3)c2n1`, the IC50 in experiment [1] is more than 30 µM; in experiment [2], more than 30 µM; in experiment [3] it was 0.26 µM; in experiment [4] it was 2.8 µM.

On to `N#Cc1nc(NCc2ccc(Cl)cc2)c2ncn(CCCO)c2n1`, for which the IC50 in experiment [2] was found to be 0.61 µM; in experiment [3], 0.31 µM; in experiment [4] it was 0.57 µM.

`N#Cc1nc(NCc2ccc(Cl)cc2)c2ncn(C3CCCC3)c2n1`: the IC50 in experiment [1] is more than 30 µM; in experiment [2], 13.5 µM; in experiment [3] it was 1.2 µM; in experiment [4], 19 µM.

Regarding `N#Cc1nc(NCc2ccc(Cl)cc2)c2ncn(Cc3ccccc3)c2n1`, the IC50 in experiment [1] is more than 30 µM; in experiment [2], more than 30 µM; in experiment [3], 1.5 µM; in experiment [4], more than 25 µM.

Consider `N#Cc1nc(NCCc2ccccc2)c2ncn(Cc3cccnc3)c2n1`, for which the IC50 was more than 30 µM in experiment [1], 17.1 µM in experiment [2], 4.4 µM in experiment [3] and 10 µM in experiment [4].

For `N#Cc1nc(NCCc2ccccc2)c2ncn(Cc3ccccc3)c2n1`, the half-maximal inhibitory concentration (IC50) in experiment [1] is more than 30 µM; in experiment [2] it was more than 30 µM; in experiment [3] it was 2.4 µM; in experiment [4], more than 25 µM.

Take `CCC(C)CNc1nc(C#N)nc2c1ncn2C1CCCC1` (stereo unspecified): the IC50 in experiment [1] was more than 30 µM; in experiment [2], 2.38 µM; in experiment [3], 1.1 µM; in experiment [4], 14 µM.

`N#Cc1nc(NCc2ccc(Cl)c(Cl)c2)c2ncn(CCCO)c2n1`: the IC50 in experiment [2] came to 0.3 µM; in experiment [3], 0.11 µM; in experiment [4], 0.27 µM.

Take `N#Cc1nc(NCc2ccc(Cl)c(Cl)c2)c2ncn(CC(O)CO)c2n1` (stereo unspecified): the IC50 is more than 30 µM in experiment [1], 0.42 µM in experiment [2], 0.45 µM in experiment [3] and 1.2 µM in experiment [4].

As for `COCCCn1cnc2c(NCc3ccc(Cl)c(Cl)c3)nc(C#N)nc21`, the IC50 is more than 30 µM in experiment [1], 0.78 µM in experiment [2], 0.15 µM in experiment [3] and 2.5 µM in experiment [4].

Consider `COC(CCn1cnc2c(NCc3ccc(Cl)c(Cl)c3)nc(C#N)nc21)OC`, for which the IC50 was more than 30 µM in experiment [1], 0.5 µM in experiment [2], 0.22 µM in experiment [3] and 3.4 µM in experiment [4].

`CCCCn1cnc2c(NCc3ccc(Br)cc3)nc(C#N)nc21`: the IC50 in experiment [1] is more than 30 µM; in experiment [2], 9.62 µM; in experiment [3] it was 0.54 µM; in experiment [4], 8.4 µM.

Regarding `N#Cc1nc(NCc2ccc(Br)cc2)c2ncn(CCCc3ccccc3)c2n1`, the IC50 in experiment [1] was more than 30 µM; in experiment [2], more than 30 µM; in experiment [3], 0.42 µM; in experiment [4], more than 25 µM.

Turning to `CCCCn1cnc2c(NCc3ccc(Cl)c(Cl)c3)nc(C#N)nc21`, the IC50 was more than 30 µM in experiment [1], 1.82 µM in experiment [2], 0.18 µM in experiment [3] and 4.1 µM in experiment [4].

`CCCCn1cnc2c(NCc3ccc(Cl)cc3)nc(C#N)nc21`: the concentration for half-maximal inhibition (IC50) in experiment [1] is more than 30 µM; in experiment [2], 5.06 µM; in experiment [3], 0.85 µM; in experiment [4], 10 µM.

Regarding `COc1ccc(CNc2nc(C#N)nc3c2ncn3Cc2ccccc2)cc1`, the IC50 in experiment [1] is more than 30 µM; in experiment [2], 8.05 µM; in experiment [4], 4.5 µM. The EC50 (in general, the concentration giving half of the maximal effect) in experiment [3] was 1 µM.

`Cc1ccc(CNc2nc(C#N)nc3c2ncn3CCCO)cc1`: the IC50 in experiment [1] turned out to be 7.69 µM; in experiment [2], 1.17 µM; in experiment [4] it was 4.2 µM. The same molecule gave an EC50 in experiment [3] of 0.9 µM.

As for `N#Cc1nc(NCc2ccc(Cl)cc2)c2ncn(Cc3cccnc3)c2n1`, the IC50 in experiment [1] was more than 30 µM; in experiment [2], more than 30 µM; in experiment [3], 0.5 µM; in experiment [4], more than 25 µM.

Take `N#Cc1nc(NCc2ccc(Cl)cc2)c2ncn(CCCCO)c2n1`: the IC50 in experiment [2] amounted to 4.15 µM; in experiment [3] it was 0.6 µM; in experiment [4], 4.8 µM.

Regarding `N#Cc1nc(NCc2ccc(Cl)cc2)c2ncn(CC3CCCCC3)c2n1`, the IC50 in experiment [1] is more than 30 µM; in experiment [2], more than 30 µM; in experiment [3], more than 10 µM; in experiment [4] it was more than 25 µM.

For the molecule `CCCCn1cnc2c(NCCc3ccccc3)nc(C#N)nc21`, the IC50 in experiment [1] was more than 30 µM; in experiment [2], 17.1 µM; in experiment [3], 1.5 µM; in experiment [4], 16 µM.

As for `COc1ccc(Cn2cnc3c(NCc4ccccc4)nc(C#N)nc32)cc1`, the IC50 is more than 30 µM in experiment [1], 26.9 µM in experiment [2] and 11 µM in experiment [4]. The midpoint of the response in experiment [3], the EC50, lay at 0.4 µM.

Regarding `CCCCn1cnc2c(NCc3ccc(F)cc3)nc(C#N)nc21`, the IC50 in experiment [1] is more than 30 µM; in experiment [2], 6.84 µM; in experiment [3], 0.7 µM; in experiment [4] it was 7.1 µM.

Consider `CCCCn1cnc2c(NCc3ccc(OC)cc3)nc(C#N)nc21`, for which the IC50 in experiment [1] is more than 30 µM; in experiment [2], 2.28 µM; in experiment [4], 6 µM. The molecule further returned an EC50 in experiment [3] of 0.39 µM.

As to `CCCCn1cnc2c(NCc3ccc(C)cc3)nc(C#N)nc21`, the IC50 in experiment [1] is more than 30 µM; in experiment [2], 5.86 µM; in experiment [4] it was more than 25 µM. Besides, the half-maximal effective concentration (EC50) in experiment [3] was 0.55 µM.

For the molecule `N#Cc1nc(NCc2ccccc2)c2ncn(CCCO)c2n1`, the IC50 in experiment [2] is 2.27 µM; in experiment [4] it was 12 µM. In addition, the response in experiment [3] was half-maximal at 2.9 µM (EC50).

For `N#Cc1nc(NCc2ccccc2)c2ncn(C3CCCC3)c2n1`, the IC50 was more than 30 µM in experiment [1], 13.4 µM in experiment [2], 1.7 µM in experiment [3] and more than 25 µM in experiment [4].

Take `N#Cc1nc(NCc2ccccc2)c2ncn(Cc3ccccc3)c2n1`: the IC50 was more than 30 µM in experiment [1], 12.2 µM in experiment [2], 2 µM in experiment [3] and 6 µM in experiment [4].

Regarding `N#Cc1nc(NCc2ccc(Cl)cc2)c2ncn(Cc3cccc(C(F)(F)F)c3)c2n1`, the IC50 in experiment [1] was more than 30 µM; in experiment [2], more than 30 µM; in experiment [3], 0.34 µM; in experiment [4], more than 25 µM.

Regarding `N#Cc1nc(NCc2ccc(Cl)c(Cl)c2)c2ncn(CCCCCO)c2n1`, the IC50 in experiment [1] was more than 30 µM; in experiment [2], 0.8 µM; in experiment [3], 0.06 µM; in experiment [4], 0.93 µM.

As to `COCOCCn1cnc2c(NCc3ccc(Cl)c(Cl)c3)nc(C#N)nc21`, the IC50 was more than 30 µM in experiment [1], 0.87 µM in experiment [2], 0.32 µM in experiment [3] and 0.8 µM in experiment [4].

`N#Cc1nc(NCc2ccc(Cl)c(Cl)c2)c2ncn(CCO)c2n1`: the IC50 was more than 30 µM in experiment [1], 0.3 µM in experiment [2], 0.6 µM in experiment [3] and 1.4 µM in experiment [4].

In the case of `N#Cc1nc(NCc2ccc(Cl)c(Cl)c2)c2ncn(Cc3ccccc3)c2n1`, the figures for the IC50 in experiment [1], in experiment [2] and in experiment [4] were more than 30 µM, 14.9 µM and 15 µM, respectively. The molecule also showed an EC50 in experiment [3] of 0.26 µM.

In the case of `N#Cc1nc(NCc2ccccc2)c2ncn(CC3CCCCO3)c2n1` (stereo unspecified), the figures for the IC50 in experiment [1], in experiment [2] and in experiment [4] were more than 30 µM, 10.8 µM and 11 µM, respectively. For the same molecule, the concentration giving a half-maximal response (EC50) in experiment [3] was determined as 0.24 µM.

On to `N#Cc1nc(NCc2ccc(Br)cc2)c2ncn(Cc3ccccc3)c2n1`, for which the IC50 is more than 30 µM in experiment [1], 28.9 µM in experiment [2], 1.1 µM in experiment [3] and more than 25 µM in experiment [4].

With `N=C(N)c1ccc(/N=N/Nc2ccc(C(=N)N)cc2)cc1` [DIMINAZENE], the IC50 in experiment [1] was more than 30 µM; in experiment [3], 0.02 µM.

Regarding `Cc1ccc(C(=O)Nc2ccc(S(=O)(=O)O)c3cc(S(=O)(=O)O)cc(S(=O)(=O)O)c23)cc1NC(=O)c1cccc(NC(=O)Nc2cccc(C(=O)Nc3cc(C(=O)Nc4ccc(S(=O)(=O)O)c5cc(S(=O)(=O)O)cc(S(=O)(=O)O)c45)ccc3C)c2)c1` [SURAMIN], the concentration for half-maximal inhibition (IC50) in experiment [1] was more than 30 µM; in experiment [3], 0.13 µM.
